CXCR6 inh – inhibitors of human CXCR6 receptor; CHO-K1 PathHunter CXCR6 beta-arrestin, luminescence; AID 602244; inhibition, % at 20 µM; 360,000 tested, 0.36% active; in the data active = inhibition above about 34%, passing the limit was not always enough;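 note: antagonist mode with CXCL16 agonist at 10 nM final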
Target sequence (O00574 whole entry, looked up): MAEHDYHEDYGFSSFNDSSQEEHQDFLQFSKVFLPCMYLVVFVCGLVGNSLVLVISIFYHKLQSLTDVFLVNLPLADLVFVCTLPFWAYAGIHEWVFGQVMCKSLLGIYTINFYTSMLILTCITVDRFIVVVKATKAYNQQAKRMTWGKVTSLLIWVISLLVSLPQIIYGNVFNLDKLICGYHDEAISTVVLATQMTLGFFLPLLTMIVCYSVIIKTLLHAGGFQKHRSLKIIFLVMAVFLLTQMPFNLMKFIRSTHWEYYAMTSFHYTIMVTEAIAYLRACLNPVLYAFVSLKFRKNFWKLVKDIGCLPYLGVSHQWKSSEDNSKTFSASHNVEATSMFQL
EBI2 antag – antagonists of human EBI2 receptor. inhibition, % at 5 µM. P32249. AID 651636. 360,000 tested, 0.81% active. EBI2 beta-arrestin recruitment, luminescence, 7a,25-OHC stimulated; in the data active = inhibition above about 38%;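 note: enzyme fragment complementation signal reports receptor beta-arrestin coupling in cells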
APJ ag – agonists of human APJ apelin receptor; P35414; CHO-K1 APJ PathHunter beta-arrestin, luminescence; 0% DMSO wells, 100% apelin; activation, % at 20 µM; 330,000 tested, 0.11% active; AID 2520;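 active = activation more than six SD over the plate average, tested at 20 µM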
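Material: engineered CHO-K1 APJ arrestin reporter cells; amount: 1000 CHO-K1 reporter cells seeded per well; incubation: compound stimulation 90 min at 25 °C, detection 60 min; signal: luminescent beta-gal fragment complementation, chemiluminescent substrate; read-out basis: APJ agonist activity; controls: DMSO-only wells as negative, 10 nM Apelin-13 as positive control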
APJ antag – antagonists of human APJ apelin receptor. P35414. CHO-K1 APJ beta-arrestin complementation, luminescence. inhibition, % at 20 µM. 330,000 tested, 0.32% active. AID 2521;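 active = inhibition above about 40% at 20 µM, limit read from the data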;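 note: cells challenged with 10 nM apelin-13 agonist together with compound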
B2AR ag – activates human beta-2 adrenergic receptor causing internalization | Am2.2-beta2AR cells, FAP receptor internalization, flow cytometry | response, % (no concentration beside the values) | 340,000 tested, 0.43% active | P07550;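 active = response above a set limit, near 3 SD of response in nonfluorescent compounds, cut at about 42% in these data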
CCR6 antag – antagonists of human CCR6 receptor; P51684; CHO-K1 CCR6 PathHunter beta-arrestin, luminescence, CCL20-stimulated; inhibition, % at 20 µM; 340,000 tested, 0.49% active;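 active = compounds whose inhibition of the agonist-driven luminescence signal at 20 µM reaches about 50%, limit read from the data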;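 note: cells stimulated with CCL20 at 14 nM final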
Target sequence (P51684 whole entry, looked up): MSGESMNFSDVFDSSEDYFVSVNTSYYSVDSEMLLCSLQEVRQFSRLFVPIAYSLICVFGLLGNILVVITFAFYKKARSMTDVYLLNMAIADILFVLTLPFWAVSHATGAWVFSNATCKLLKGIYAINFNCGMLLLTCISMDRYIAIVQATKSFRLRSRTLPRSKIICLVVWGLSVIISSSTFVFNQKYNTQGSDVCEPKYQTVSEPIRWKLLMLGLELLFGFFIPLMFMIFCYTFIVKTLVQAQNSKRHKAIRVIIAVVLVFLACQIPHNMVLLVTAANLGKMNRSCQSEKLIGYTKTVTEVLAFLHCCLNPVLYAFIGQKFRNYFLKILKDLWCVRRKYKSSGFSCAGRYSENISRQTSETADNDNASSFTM
EBI2 antag conf – EBI2 (human) antagonism, single concentration confirmation; shares compounds with EBI2 antag; EBI2 beta-arrestin luminescence, 7a,25-OHC antagonism; inhibition, % at 5 µM; 2,400 tested, 29% active; AID 651997;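 active = inhibition of at least 50%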
EBI2 agonist – activates EBI2, counter-screen for EBI2 antagonists. shares compounds with EBI2 antag. EBI2-expressing cells, agonist mode, luminescence, 60 min; 0% vehicle, 100% 7α,25-dihydroxycholesterol control. activation, % at 5 µM. 2,400 tested, under 10 active. AID 652000;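 active = activation of at least 50%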
bGal cs – inhibits E. coli beta-galactosidase, counter-screen for EBI2 antagonists | purified beta-galactosidase, luminescent Galacton Star, 15 min | 2,400 tested, 1% active | shares compounds with EBI2 antag | inhibition, % at 5 µM;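 active = replicate-average signal at least 3 plate SD below neutral wells, shown as high inhibition, flagging enzyme-inhibiting false positives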;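 note: higher means stronger loss of beta-gal luminescence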
Each line names hits and unclear results; the compound was inactive in the other large screens (follow-up assays come after a bar, where shown). An excerpt weighted towards active compounds, which were near 1.8% of everything screened.

CCOc1ccc(NC(=O)CN2CCN(C3c4ccccc4-c4ccccc43)CC2)cc1	EBI2 antag 68 | EBI2 antag conf inactive | EBI2 agonist inactive | bGal cs inactive
CCOc1ccccc1N1CCN(C(=O)c2cc3c(C)cc(C)cc3[nH]2)CC1	EBI2 antag 52 | EBI2 antag conf inactive | EBI2 agonist inactive | bGal cs inactive
c1ccc(CNc2nc(NCC3CC3)nc3cc(-c4ccccc4)sc23)cc1	EBI2 antag 63 (no result: APJ ag, APJ antag, B2AR ag, CCR6 antag) | EBI2 antag conf inactive | EBI2 agonist inactive | bGal cs inactive
COCOc1ccc(C=O)cc1OCOC	none
O=C(NCCc1c[nH]c2ccccc12)C(=O)NCC(c1ccco1)N1CCN(c2ccccc2)CC1 (centres undefined)	EBI2 antag 36.5 | EBI2 antag conf inactive | EBI2 agonist inactive | bGal cs inactive
CC1(c2cccs2)CC(c2cccs2)=C(C#N)C(=O)N1 (centres undefined)	EBI2 antag 85 | EBI2 antag conf 64 | EBI2 agonist inactive | bGal cs inactive
O=C(NCCc1ccccc1)C1CCC(Cn2c(=O)c3ccccc3n(Cc3cccc(F)c3)c2=O)CC1 (centres undefined)	EBI2 antag 61.1 | EBI2 antag conf inactive | EBI2 agonist inactive | bGal cs inactive
CC(C)(C)CC(C)(C)c1ccc(O)c(Cc2ccc(Cl)cc2Cl)c1	EBI2 antag 75 (no result: APJ ag, APJ antag) | EBI2 antag conf inactive | EBI2 agonist inactive | bGal cs inactive
Cc1ccc(/C=C/C(=O)NN2CCN(C)CC2)cc1	EBI2 antag 64 | EBI2 antag conf inactive | EBI2 agonist inactive | bGal cs inactive
N=c1c(C(=O)NC2CCCCC2)cc2c(=O)n3ccccc3nc2n1Cc1ccc(F)cc1	none
Cc1cc(C)nc(NS(=O)(=O)c2ccc(NS(=O)(=O)c3ccc(F)c(F)c3)cc2)n1	none (no result: APJ ag, APJ antag, B2AR ag, CCR6 antag)
CN(C)N=Nc1ccc(-c2cn(Cc3ccccc3)cn2)cc1	EBI2 antag 45.3 | EBI2 antag conf inactive | EBI2 agonist inactive | bGal cs inactive
COc1ccc(OC)c(/C=C/C(=O)OCC(=O)N2CCN(S(=O)(=O)c3ccc(C)cc3C)CC2)c1	none
CC(C)(C)CNC(=O)c1cccc2c1C(=O)c1ccc(N3CCCC3)cc1S2(=O)=O	EBI2 antag 54 | EBI2 antag conf 61 | EBI2 agonist inactive | bGal cs inactive
CCOC(=O)C1CCN(C(=O)c2cc3cc4ccc(C)cc4nc3o2)CC1	none
CCc1cc(=O)oc2cc(C)cc(OC(C)C(=O)NCc3cccnc3)c12 (centres undefined)	none
CCOC(=O)C1CCN(C(=O)c2cc3cc(C)ccc3[nH]2)CC1	EBI2 antag 85 | EBI2 antag conf 67 | EBI2 agonist inactive | bGal cs inactive
Cc1ccc2nc(-c3ccncc3)cc(C(=O)Nc3ccc(F)cc3C)c2c1	EBI2 antag 51 | EBI2 antag conf 64 | EBI2 agonist inactive | bGal cs inactive
COc1ccc(-c2nc(N)ncc2-c2ccccc2)c(O)c1	EBI2 antag 60.6 | EBI2 antag conf inactive | EBI2 agonist inactive | bGal cs inactive
CC(=O)Nc1ccc(S(=O)(=O)N2CCC(c3nnc(-c4ccc(C)cc4)o3)CC2)cc1	none
COC(=O)[C@]12CCCCC=C1N(Cc1ccc(Cl)cc1Cl)C(=O)[C@H](CC(=O)N1CCSCC1)C2	none (no result: APJ ag, APJ antag, B2AR ag, CCR6 antag)
CC(C)N(C(=O)CSc1ccc(S(=O)(=O)N2CCCCC2)cn1)c1ccccc1	none
FC(F)C(F)(F)Oc1cccc(Nc2nccn3c(-c4cccc5ccccc45)cnc23)c1	none (no result: APJ ag, APJ antag, B2AR ag, CCR6 antag)
CCOC(=O)c1cnc2ccc(OC)cc2c1Nc1ccc(N2CCN(C)CC2)cc1	EBI2 antag 41.1 | EBI2 antag conf 53.3 | EBI2 agonist inactive | bGal cs inactive
CCOC(=O)c1c(-c2ccccc2)oc2ccc(O)c(CN(C)C)c12	none
COC(=O)C1CCN(C(=O)/C=C/c2ccc(OC)cc2)CC1	EBI2 antag 87 | EBI2 antag conf 76 | EBI2 agonist inactive | bGal cs inactive
OC(c1ccc(F)cc1)c1nc(-c2cccc(C(F)(F)F)c2)cs1 (centres undefined)	none (no result: APJ ag, APJ antag, B2AR ag, CCR6 antag)
NC(=S)N/N=C/c1ccc(C(F)(F)F)cc1	none
O=C(NC1CCCCC1)c1cccc2c(-c3ccc(F)c(F)c3)coc12	none (no result: APJ ag, APJ antag, B2AR ag, CCR6 antag)
S=c1[nH]nc(-c2cc(-c3ccccc3)n[nH]2)n1/N=C/c1ccccc1	EBI2 antag 51 | EBI2 antag conf inactive | EBI2 agonist inactive | bGal cs inactive
COc1ccc(NC(=O)c2ccc(C(=O)c3cc(OC)ccc3OC)cc2)cc1	EBI2 antag 48.1 | EBI2 antag conf inactive | EBI2 agonist inactive | bGal cs inactive
COc1ccc(NC(=O)c2cc3ccccc3cc2OC)cc1	EBI2 antag 65.2 | EBI2 antag conf inactive | EBI2 agonist inactive | bGal cs inactive
NC(=O)C1CCN(C(=O)/C=C/c2cccc(Br)c2)CC1	none
Cc1ccc(C)c(S(=O)(=O)Nc2ccc(C(N)=O)cc2)c1	none
Nc1nc(CSc2ccc(Cl)cc2)nc(N2CCCCC2)n1	EBI2 antag 44 | EBI2 antag conf inactive | EBI2 agonist inactive | bGal cs inactive
CC(OC(=O)CNC(=O)c1ccc2ccccc2c1)C(=O)N(C)C1CCCCC1 (centres undefined)	EBI2 antag 50 | EBI2 antag conf inactive | EBI2 agonist inactive | bGal cs inactive
COc1ccc(-c2nnc(C3CCN(S(=O)(=O)c4ccccc4)CC3)o2)cc1	EBI2 antag 47.4 | EBI2 antag conf inactive | EBI2 agonist inactive | bGal cs inactive
COc1ccc(C2=NN(C(=O)CSc3cn(C)c4ccccc34)C(c3ccc(OC)cc3)C2)cc1 (centres undefined)	EBI2 antag 83.9 | EBI2 antag conf 65.1 | EBI2 agonist inactive | bGal cs inactive
COc1ccc(C(=O)C(=O)N2CCC(c3ccccc3)CC2)cn1	EBI2 antag 43 (no result: CXCR6 inh, APJ ag, APJ antag, B2AR ag, CCR6 antag) | EBI2 antag conf inactive | EBI2 agonist inactive | bGal cs inactive

Assay outcomes as filed in PubChem BioAssay.
